Reference: ChEMBL document CHEMBL1140080, “Adamantyl-substituted retinoid-derived molecules that interact with the orphan nuclear receptor small heterodimer partner: effects of replacing the 1-adamantyl or hydroxyl group on inhibition of cancer cell growth, induction of cancer cell apoptosis, and inhibition of SRC homology 2 …” (J Med Chem, 2008)

Tests used:
[1] = Antiproliferative activity against human H292 cells at 20 uM after 72 hrs by MTT assay; assay type: functional; settings: NCI-H292, 72 h
Procedure, shortened: (§1)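 Cells attached for 24 h, then exposed 72 h to analogue in Me2SO or Me2SO alone (final Me2SO 0.1%), with media and compound renewed after 48 h. Viable cells were measured by MTS tetrazolium reduction in three replicates. Top concentration tested per compound was 2.5, 5, 10, 20 or 100 μM.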

[2] = biological target: T1, Tyrosine-protein phosphatase non-receptor type 11 (Homo sapiens, UniProt Q06124); assay: Inhibition of SHP2 overexpressed in human KG1 cells; assay type: cell-based, KG-1
T1 sequence (Q06124 whole entry): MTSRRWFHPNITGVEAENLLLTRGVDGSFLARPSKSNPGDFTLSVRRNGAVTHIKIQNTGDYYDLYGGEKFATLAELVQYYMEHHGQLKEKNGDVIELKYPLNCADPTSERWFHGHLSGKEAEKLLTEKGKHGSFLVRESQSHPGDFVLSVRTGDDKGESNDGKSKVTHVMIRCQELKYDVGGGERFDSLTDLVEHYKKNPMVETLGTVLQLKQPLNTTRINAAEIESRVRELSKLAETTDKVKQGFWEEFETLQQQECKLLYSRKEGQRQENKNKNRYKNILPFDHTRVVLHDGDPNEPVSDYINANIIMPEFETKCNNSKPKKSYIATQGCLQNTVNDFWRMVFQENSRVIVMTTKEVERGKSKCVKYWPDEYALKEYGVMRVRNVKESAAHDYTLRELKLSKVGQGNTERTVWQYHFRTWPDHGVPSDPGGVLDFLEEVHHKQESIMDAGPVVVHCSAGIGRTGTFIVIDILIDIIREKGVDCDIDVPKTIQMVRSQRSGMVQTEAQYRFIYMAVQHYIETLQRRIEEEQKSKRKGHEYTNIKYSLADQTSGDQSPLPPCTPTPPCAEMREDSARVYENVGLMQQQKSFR
Procedure, shortened: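 Shp-2 PTP activity was measured as hydrolysis of the fluorogenic substrate 6,8-difluoro-4-methylumbelliferyl phosphate in the presence of analogue in Me2SO or Me2SO alone (final concentration 5%).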

KG-1 [3] = assay: Induction of apoptosis in human KG1 cells at 1.0 uM […] by acridine orange staining; assay type: functional
KG-1 [4] = assay: Induction of apoptosis in human KG1 cells at 5.0 uM […] by acridine orange staining; assay type: functional
[5] = Antiproliferative activity against human KG1 AML cells after 48 hrs by MTT assay; assay type: functional, cell-based; settings: in the assay text read “by hemocytometer cell counting” for “by MTT assay”
Procedure, shortened: (§2)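 KG-1 cells in 5% FBS medium attached overnight, then treated 48 h with analogue in Me2SO or Me2SO alone (final 0.1%). Cells were harvested and counted by hemocytometer in triplicate wells. Highest concentration evaluated was 5 μM.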

DU-145 [6] = assay: Antiproliferative activity against human DU145 cells after 72 hrs by MTT assay; assay type: functional, cell-based; settings: DU-145, 72 h; procedure, shortened: as §1
MDA-MB-231 [7] = assay: Antiproliferative activity against human MDA-MB-231 cells after 72 hrs by MTT assay; assay type: functional, cell-based; settings: MDA-MB-231, 72 h; procedure, shortened: as §1
[8] = Antiproliferative activity against human H292 cells after 72 hrs by MTT assay; assay type: functional, cell-based; settings: NCI-H292, 72 h; procedure, shortened: as §1
[9] = Antiproliferative activity against human KG1 AML cells at 5 uM after 48 hrs by MTT assay; assay type: functional; settings: in the assay text read “by hemocytometer cell counting” for “by MTT assay”; procedure, shortened: as §2
DU-145 [10] = assay: Antiproliferative activity against human DU145 cells at 20 uM after 72 hrs by MTT assay; assay type: functional; settings: DU-145, 72 h; procedure, shortened: as §1
MDA-MB-231 [11] = assay: Antiproliferative activity against human MDA-MB-231 cells at 20 uM after 72 hrs by MTT assay; assay type: functional; settings: MDA-MB-231, 72 h; procedure, shortened: as §1
[12] = Induction of apoptosis in human HL60R cells at 0.1 uM after 24 hrs by acridine orange staining; assay type: functional
Procedure, shortened: (§3)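 KG-1, HL-60R (24 h) or MDA-MB-231 (96 h) cells in 5% FBS medium attached overnight, then were treated with analogue in Me2SO or vehicle (final 0.1% Me2SO). Apoptotic cells were scored by acridine orange staining on at least three replicates. Tested concentrations were 0.1–5.0 μM, plus 25 μM for KG-1.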

[13] = Induction of apoptosis in human HL60R cells at 1.0 uM after 24 hrs by acridine orange staining; assay type: functional; procedure, shortened: as §3
MDA-MB-231 [14] = assay: Induction of apoptosis in human MDA-MB-231 cells at 1.0 uM after 96 hrs by acridine orange staining; assay type: functional; procedure, shortened: as §3
MDA-MB-231 [15] = assay: Induction of apoptosis in human MDA-MB-231 cells at 2.0 uM after 96 hrs by acridine orange staining; assay type: functional; procedure, shortened: as §3
[16] = Growth inhibition of human HL60R cells at 0.1 uM after 24 hrs by hemocytometer; assay type: functional; settings: read-out: GI
Procedure, shortened: (§4)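 HL-60R cells in medium with 5% FBS attached overnight, then received analogue in Me2SO or vehicle (final Me2SO 0.1%) for 24 h. Cells were harvested and counted in triplicate wells with a hemocytometer.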

[17] = Growth inhibition of human HL60R cells at 1.0 uM after 24 hrs by hemocytometer; assay type: functional; settings: read-out: GI; procedure, shortened: as §4
[18] = Growth inhibition of HMVE cells after 72 hrs by alamar blue method; assay type: cell-based; settings: Homo sapiens
[19] = Growth inhibition of HMVE cells at 0.5 uM after 72 hrs by alamar blue method; assay type: cell-based; settings: human, HMVE cells; read-out: GI
[20] = biological target: T2, Nuclear receptor subfamily 0 group B member 2 (Homo sapiens, UniProt Q15466); assay: Displacement of [5,5'-3H2]AHPN from human recombinant GST-SHP by liquid scintillation counting relative to 3-Cl-AHPC
T2 sequence (Q15466 whole entry): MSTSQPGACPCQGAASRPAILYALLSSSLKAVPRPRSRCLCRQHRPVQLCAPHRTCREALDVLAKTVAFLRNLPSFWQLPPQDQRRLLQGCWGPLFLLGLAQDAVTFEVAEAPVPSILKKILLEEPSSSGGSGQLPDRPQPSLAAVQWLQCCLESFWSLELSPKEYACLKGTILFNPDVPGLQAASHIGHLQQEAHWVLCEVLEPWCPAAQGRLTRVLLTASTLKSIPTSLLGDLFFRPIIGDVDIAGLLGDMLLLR
Procedure, shortened: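 Recombinant GST–human SHP was bound to glutathione–Sepharose beads and incubated 2 h with 5 nM [5,5′-3H2]AHPN with or without competitor (1.0, 5.0 or 50 μM). Beads were washed twice and counted. Displacement was expressed relative to 50 μM 3-Cl-AHPC set as 100%.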

KG-1 [21] = assay: Induction of apoptosis in human KG1 cells after 48 hrs by acridine orange staining; assay type: functional, cell-based; settings: KG-1, 48 h
DU-145 [22] = assay: Antiproliferative activity against human DU145 cells at 2.5 uM after 72 hrs by MTT assay; assay type: functional; settings: DU-145, 72 h; procedure, shortened: as §1
MDA-MB-231 [23] = assay: Antiproliferative activity against human MDA-MB-231 cells at 2.5 uM after 72 hrs by MTT assay; assay type: functional; settings: MDA-MB-231, 72 h; procedure, shortened: as §1
[24] = Antiproliferative activity against human H292 cells at 2.5 uM after 72 hrs by MTT assay; assay type: functional; settings: NCI-H292, 72 h; procedure, shortened: as §1

| SMILES | IC50 [2] [nM] | Activity (KG-1 [3]) [%] | Activity (KG-1 [4]) [%] | IC50 [5] [nM] | IC50 (DU-145 [6]) [nM] | IC50 (MDA-MB-231 [7]) [nM] | IC50 [8] [nM] | Activity [9] [%] | Activity [12] [%] | Activity [13] [%] | Activity (MDA-MB-231 [14]) [%] | Activity (MDA-MB-231 [15]) [%] | also measured |
| --- | --- | --- | --- | --- | --- | --- | --- | --- | --- | --- | --- | --- | --- |
| CC1(c2cc(-c3ccc(/C=C/C(=O)O)cc3Cl)ccc2O)SCCCS1 | 10200 | 5 | 5 | > 5000 | > 20000 | > 20000 | > 20000 | 0 | – | – | – | – | inhibition at 20 µM [1]: 6%; inhibition at 20 µM (DU-145 [10]): 8%; inhibition at 20 µM (MDA-MB-231 [11]): 13% |
| O=C(O)c1ccc2cc(-c3cccc(C45CC6CC(CC(C6)C4)C5)c3)ccc2c1 | – | – | – | – | – | – | – | – | 2 | 2 | 2 | 7 | inhibition of growth at 0.1 µM [16]: 4%; inhibition of growth at 1 µM [17]: 8%; IC50 [18]: > 500 nM; inhibition at 72 h, 0.5 µM [19]: 36% |
| O=C(O)/C=C/c1ccc(-c2ccc(O)c(C34CC5CC(CC(C5)C3)C4)c2)c(Cl)c1 | 2100 | 30 | 55 | 1400 | 480 | 950 | 400 | 67 | 51 | 94 | 31 | 43 | IC50 [20]: 2500 nM; IC50 (KG-1 [21]): 4200 nM; inhibition at 2.5 µM (DU-145 [22]): 85%; inhibition at 2.5 µM (MDA-MB-231 [23]): 63%; inhibition at 2.5 µM [24]: 92% |
